Source: ChEMBL document CHEMBL3526029, “Disposition and metabolism of GSK2251052 in humans: a novel boron-containing antibiotic” (Drug Metab Dispos, 2013)

What was measured:
[1] = Drug recovery in cynomolgus monkey liver S9 fraction at pH 8.8 treated with [14C]GSK2251052 at 500 uM after 3 hrs by liquid scintillation counting in presence of NAD+; type: ADME, subcellular, Macaca fascicularis; settings: s9, pH 8.8, 3 h
Plasma [2] = experiment: Half life in plasma of healthy human treated with [14C]GSK2251052 at 1500 mg, iv infusion for 1 hr as single dose; type: ADME, organism-based; settings: in vivo
How it was run: (§1)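 Healthy men got a single 1500 mg [14C] dose by 1 h i.v. infusion. K2EDTA blood was sampled up to 336 h. Radioactivity in blood and plasma was measured by LSC, with AMS for plasma below LLQ. Parent and M3 were measured by LC/MS/MS (5–10,000 ng/ml range). Noncompartmental analysis used actual times, with t1/2 = ln2/λz and Tmax observed directly, timed from infusion start.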

[3] = Drug recovery in healthy human feces treated with [14C]GSK2251052 at 1500 mg, iv infusion for 1 hr as single dose after 120 hrs by HPLC method; type: ADME, organism-based; settings: in vivo
How it was run: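 Feces pooled over 0–120 h per subject by sample weight. About 1 g homogenate extracted twice with 4 volumes of acetonitrile:methanol:water:formic acid (50:25:25:1) under 20 min sonication. Extracts dried and reconstituted in water:methanol 90:10. Profiled by HPLC (Atlantis T3, ammonium acetate pH 4.5/methanol, 30°C) with fraction radiocounting and Orbitrap MS. Results given as % of dose, corrected for extraction recovery.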

[4] = Drug recovery in healthy human urine treated with [14C]GSK2251052 at 1500 mg, iv infusion for 1 hr as single dose after 120 to 336 hrs by HPLC method; type: ADME, organism-based; settings: in vivo
How it was run: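 Urine pooled by weight per subject over 0–120 h; 120–336 h pools from all subjects combined into one composite. Centrifuged at ~21,000g, then supernatant profiled by HPLC (Atlantis T3, ammonium acetate pH 4.5/methanol, 30°C) with radiochemical detection plus MS identification. Results are % of dose, corrected for centrifugation recovery measured by triplicate LSC.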

[5] = Drug metabolism in human liver cytosol assessed as ADH-mediated compound formation treated with GSK2251052 at 50 to 500 uM by spectrophotometry in presence of NAD+; type: ADME; settings: TDE = time-dependent effect
[6] = Drug metabolism assessed as purified ADH (unknown origin)-mediated compound formation treated with GSK2251052 at 50 to 500 uM by spectrophotometry in presence of NAD+; type: ADME; settings: human, TDE = time-dependent effect
Plasma [7] = experiment: Tmax in plasma of healthy human treated with [14C]GSK2251052 at 1500 mg, iv infusion for 1 hr as single dose; type: ADME, organism-based; settings: in vivo; how it was run: as §1
[8] = Drug recovery in healthy human feces treated with [14C]GSK2251052 at 1500 mg, iv infusion for 1 hr as single dose after 0 to 120 hrs by HPLC method; settings: in vivo
Plasma [9] = experiment: AUC (0 to t) in plasma of healthy human treated with [14C]GSK2251052 at 1500 mg, iv infusion for 1 hr as single dose; type: ADME, organism-based; settings: in vivo
How it was run: (§2)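 Six fasted healthy men received 1500 mg [14C]GSK2251052 as a 1-h constant-rate i.v. infusion. K2EDTA plasma was sampled from predose to 72 h, with profiling samples added at 96, 144 and 336 h. Parent and M3 were measured by validated LC/MS/MS after methanol/formic acid precipitation with stable-label internal standards (range 5–10,000 ng/ml). Noncompartmental analysis used actual times, linear-up/log-down trapezoids and CL = dose/AUC(0-∞).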

[10] = Drug recovery in cynomolgus monkey liver microsomes at pH 7.4 treated with [14C]GSK2251052 at 500 uM after 3 hrs by liquid scintillation counting in presence of NAD+; type: ADME, Macaca fascicularis; settings: pH 7.4, 3 h
Liver cytosol = experiment: Drug metabolism in human liver cytosol assessed as compound formation treated with GSK2251052 at 50 to 500 uM after 3 hrs by spectrophotometry in presence of NAD+ and ADH inhibitor 4-MP; type: ADME
Plasma [11] = experiment: AUC (0 to infinity) in plasma of healthy human treated with [14C]GSK2251052 at 1500 mg, iv infusion for 1 hr as single dose; type: ADME, organism-based; parameters: dose 1500 mg, route intravenous, time infinity; settings: in vivo; how it was run: as §2
[12] = Drug recovery in cynomolgus monkey liver cytosol at pH 8.4 treated with in presence of NAD+ [14C]GSK2251052 at 500 uM after 3 hrs by liquid scintillation counting; type: ADME, Macaca fascicularis; settings: pH 8.4, 3 h
Plasma [13] = experiment: Cmax in plasma of healthy human treated with [14C]GSK2251052 at 1500 mg, iv infusion for 1 hr as single dose; type: ADME, organism-based; parameters: dose 1500 mg, route intravenous; settings: in vivo; how it was run: as §2
[14] = Drug recovery in cynomolgus monkey liver cytosol at pH 7.4 treated with [14C]GSK2251052 at 500 uM after 3 hrs by liquid scintillation counting in presence of NAD+; type: ADME, Macaca fascicularis; settings: pH 7.4, 3 h
[15] = Drug recovery in cynomolgus monkey liver S9 fraction at pH 7.4 treated with [14C]GSK2251052 at 500 uM after 3 hrs by liquid scintillation counting in presence of NAD+; type: ADME, subcellular, Macaca fascicularis; settings: s9, pH 7.4, 3 h
[16] = Drug recovery in cynomolgus monkey liver S9 fraction at pH 8.4 treated with [14C]GSK2251052 at 500 uM after 3 hrs by liquid scintillation counting in presence of NAD+; type: ADME, subcellular, Macaca fascicularis; settings: s9, pH 8.4, 3 h

Q: Which Drug recovery [1] does the source give for `Cl.NC[C@H]1OB(O)c2c(OCCC(=O)O)cccc21` here?
A: 4.3%

Q: What about the t1/2 (Plasma [2]) of the same compound?
A: 77.3 h

Q: And the Drug recovery [3]?
A: 3.3%

Q: And the Drug recovery ([4]; in the assay text read “0 to 120 hrs” for “120 to 336 hrs”)?
A: 43.8%

Q: And the Drug metabolism [5]?
A: tde

Q: And the Drug metabolism [6]?
A: tde

Q: And the Tmax (Plasma [7])?
A: 7 h

Q: And the Drug recovery [8]?
A: 3.3%

Q: And the AUCt (Plasma [9])?
A: 101 µg·h/mL

Q: What about the Drug recovery [10] of the same compound?
A: 2.5%

Q: What about the Drug metabolism (Liver cytosol) of the same compound?
A: metabolite_not_detected

Q: And the AUC (Plasma [11])?
A: 103 µg·h/mL

Q: What about the Drug recovery [12] of the same compound?
A: 0.9%

Q: What about the Cmax (Plasma [13]) of the same compound?
A: 1770 ng/mL

Q: And the Drug recovery [14]?
A: 1.7%

Q: What about the Drug recovery [15] of the same compound?
A: 7.7%

Q: And the Drug recovery [16]?
A: 6.7%

Q: Which Drug recovery [3] does the source give for `NCC(O)c1cccc(OCCC(=O)O)c1O` (stereo not given) here?
A: 1.4%

Q: And the Drug recovery ([4]; BLD = below limit of detection)?
A: BLD

Q: And the Drug recovery [8]?
A: 1.4%
